Assay results from ChEMBL document CHEMBL1139299, “Facilitated phospholipid translocation in vesicles and nucleated cells using synthetic small molecule scramblases” (Bioorg Med Chem, 2009).

Columns and labels:
Type in all cases: functional
Jurkat = assay: Cytotoxicity against human Jurkat cells by MTT assay; conditions: read-out: LD50 (the source's name)
Summary of the method: (§1)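 Cells (Jurkat and LNCaP grown in RPMI with 10% FBS) were seeded at ≥5 × 10^4 cells/mL, dosed from DMSO stock for 24 h, then given fresh medium plus MTT (Jurkat pelleted first). After 4 h, SDS in 0.01 M HCl was added for 18 h at 37°C. A570 was read. % living cells was calculated against a no-cell blank and a DMSO-only control, and LD50 was reported.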

PC-3 [1] = assay: Cytotoxicity against human PC3 cells by MTT assay; conditions: read-out: LD50 (the source's name)
Summary of the method: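 PC3 cells grown in Ham's F-12K with 10% FBS were seeded at ≥5 × 10^4 cells/mL, dosed from DMSO stock for 24 h, then given fresh growth medium plus MTT for 4 h. SDS in 0.01 M HCl was added for 18 h at 37°C, 5% CO2. A570 was read. % living cells was calculated against a no-cell blank and a DMSO-only control, and LD50 was reported.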

LNCaP = assay: Cytotoxicity against human LNCAP cells by MTT assay; conditions: read-out: LD50 (the source's name); summary of the method: as §1
PC-3 [2] = assay: Induction of endogenous phospholipidserine distribution in human PC3 cells at 100 uM by Annexin-V-FITC
Summary of the method: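 PC3 cells detached with trypsin at 90% confluency and resuspended in TES buffer (5 mM TES, 100 mM NaCl, pH 7.4) at 1 × 10^5 cells/mL. Scramblase added from DMSO stock, 100 μM final, 2 h at 37°C, 5% CO2. Pelleted, resuspended in binding buffer, stained 15 min at 37°C with Annexin V-FITC plus 7AAD (500 ng/mL) to exclude necrotic cells. Annexin-positive fraction read by flow cytometry; three independent experiments.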

CC(=O)c1ccc(NC(=O)NCCN(CCNS(=O)(=O)c2ccc(C)cc2)CCNS(=O)(=O)c2ccc(C)cc2)cc1
CC50 (Jurkat): > 100 µM
CC50 (PC-3 [1]): > 100 µM
CC50 (LNCaP): > 100 µM

Cc1ccc(S(=O)(=O)NCCN(CCNC(=O)Nc2ccc(C(F)(F)F)cc2)CCNS(=O)(=O)c2ccc(C)cc2)cc1
CC50 (Jurkat): > 100 µM
CC50 (PC-3 [1]): > 100 µM
CC50 (LNCaP): > 100 µM

Cc1ccc(S(=O)(=O)NCCN(CCNC(=O)[C@H](N)Cc2ccccc2)CCNS(=O)(=O)c2ccc(C)cc2)cc1
CC50 (Jurkat): 25 µM
CC50 (PC-3 [1]): 15 µM
CC50 (LNCaP): 40 µM

Cc1ccc(S(=O)(=O)NCCN(CCNC(=O)Nc2ccc(Oc3ccccc3)cc2)CCNS(=O)(=O)c2ccc(C)cc2)cc1
CC50 (Jurkat): > 100 µM
CC50 (PC-3 [1]): > 100 µM
CC50 (LNCaP): > 100 µM

Cc1ccc(S(=O)(=O)NCCN(CCNC(=O)Nc2ccc(OC(F)(F)F)cc2)CCNS(=O)(=O)c2ccc(C)cc2)cc1
CC50 (Jurkat): > 100 µM
CC50 (PC-3 [1]): > 100 µM
CC50 (LNCaP): > 100 µM

Cc1ccc(S(=O)(=O)NCCN(CCNC(=O)Nc2ccccc2)CCNS(=O)(=O)c2ccc(C)cc2)cc1
CC50 (Jurkat): > 100 µM
CC50 (PC-3 [1]): > 100 µM
Activity (PC-3 [2]): < 5%
CC50 (LNCaP): > 100 µM

Cc1ccc(S(=O)(=O)NCCN(CCNC(=O)Nc2ccc(Cl)cc2)CCNS(=O)(=O)c2ccc(C)cc2)cc1
CC50 (Jurkat): > 100 µM
CC50 (PC-3 [1]): > 100 µM
CC50 (LNCaP): > 100 µM

Cc1ccc(NC(=O)NCCN(CCNS(=O)(=O)c2ccc(C)cc2)CCNS(=O)(=O)c2ccc(C)cc2)cc1
CC50 (Jurkat): > 100 µM
CC50 (PC-3 [1]): > 100 µM
CC50 (LNCaP): > 100 µM

Cc1ccc(S(=O)(=O)NCCN(CCNC(=O)Nc2ccc(Br)cc2)CCNS(=O)(=O)c2ccc(C)cc2)cc1
CC50 (Jurkat): > 100 µM
CC50 (PC-3 [1]): > 100 µM
CC50 (LNCaP): > 100 µM

COc1ccc(NC(=O)NCCN(CCNS(=O)(=O)c2ccc(C)cc2)CCNS(=O)(=O)c2ccc(C)cc2)cc1
CC50 (Jurkat): > 100 µM
CC50 (PC-3 [1]): > 100 µM
CC50 (LNCaP): > 100 µM

Cc1ccc(S(=O)(=O)NCCN(CCNC(=S)Nc2ccc(Cl)cc2)CCNS(=O)(=O)c2ccc(C)cc2)cc1
CC50 (Jurkat): 15 µM
CC50 (PC-3 [1]): 25 µM
CC50 (LNCaP): 15 µM

Cc1ccc(S(=O)(=O)NCCN(CCNC(=O)Nc2ccc(C(C)(C)C)cc2)CCNS(=O)(=O)c2ccc(C)cc2)cc1
CC50 (Jurkat): > 100 µM
CC50 (PC-3 [1]): > 100 µM
CC50 (LNCaP): > 100 µM

Cc1ccc(S(=O)(=O)NCCN(CCNC(=O)Nc2ccc([N+](=O)[O-])cc2)CCNS(=O)(=O)c2ccc(C)cc2)cc1
CC50 (Jurkat): > 100 µM
CC50 (PC-3 [1]): > 100 µM
Activity (PC-3 [2]): < 5%
CC50 (LNCaP): > 100 µM

Cc1ccc(S(=O)(=O)NCCN(CCNC(=O)Nc2ccc(C(C)C)cc2)CCNS(=O)(=O)c2ccc(C)cc2)cc1
CC50 (Jurkat): > 100 µM
CC50 (PC-3 [1]): > 100 µM
Activity (PC-3 [2]): < 5%
CC50 (LNCaP): > 100 µM

Cc1ccc(S(=O)(=O)NCCN(CCNC(=O)Nc2ccc(C#N)cc2)CCNS(=O)(=O)c2ccc(C)cc2)cc1
CC50 (Jurkat): > 100 µM
CC50 (PC-3 [1]): > 100 µM
CC50 (LNCaP): > 100 µM

Cc1ccc(S(=O)(=O)NCCN(CCNCc2ccccc2)CCNS(=O)(=O)c2ccc(C)cc2)cc1
CC50 (Jurkat): 25 µM
CC50 (PC-3 [1]): 25 µM
CC50 (LNCaP): 40 µM
